Data: ChEMBL document CHEMBL1148823, “Inactivation of O(6)-alkylguanine-DNA alkyltransferase by folate esters of O(6)-benzyl-2'-deoxyguanosine and of O(6)-[4-(hydroxymethyl)benzyl]guanine” (J Med Chem, 2007)
Active and inactive are the calls of the source. No cut-off for these calls is given here.

Columns and labels:
[1] = organism: Homo sapiens; test: Inactivation of human alkyltransferase in absence of DNA
Method in brief: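 Purified recombinant human alkyltransferase was incubated with a range of inhibitor concentrations for 30 min at 37°C. The reaction buffer was 50 mM Tris-HCl pH 7.6, 0.1 mM EDTA and 5.0 mM dithiothreitol, with 50 μg hemocyanin and no DNA. ED50 was read from plots of % remaining activity against inhibitor concentration. Values are means of 3–5 repeats or of two experiments.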

[2] = organism: Homo sapiens; test: (§1) Inactivation of human alkyltransferase in presence of DNA
Method in brief: (§2)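 Purified recombinant human alkyltransferase was incubated with a range of inhibitor concentrations plus 10 μg calf thymus DNA for 30 min at 37°C. The buffer was 50 mM Tris-HCl pH 7.6, 0.1 mM EDTA and 5.0 mM DTT. ED50 came from graphs of % remaining activity against inhibitor concentration. Values are means of 3–5 repeats or of two experiments.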

[3] = tested on: HT-29; test: Induction of sensitization to BCNU-induced killing in human HT29 cells; format: functional, cell-based
Method in brief: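 HT29 cells in RPMI with 10% FBS were given inhibitor for 2 h before 40 μM BCNU for 2 h. Alternatively, cells grown 48 h in folate-free RPMI got inhibitor for 8 h before 20 μM BCNU for 2 h. Inhibitor-containing medium followed for 16–18 h. Cells were replated at 250–1000 per flask and grown 8 days. Survival was scored as crystal violet-stained colonies.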

[4] = as §1; method in brief: as §2
[5] = tested on: A549; test: Induction of sensitization to BCNU-induced killing in human A549 cells; format: functional, cell-based
Method in brief: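 A549 cells were grown 48 h in folate-free RPMI with 10% FBS and plated at 10⁶ per flask. After 24 h they were given inhibitor at various concentrations for 8 h, then 20 μM BCNU for 2 h. Medium was replaced with inhibitor-containing medium for 16–18 h. Cells were replated at 250–1000 per flask and grown 8 days. Crystal violet-stained colonies were counted.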

[6] = tested on: KB; test: Induction of sensitization to BCNU-induced killing in human KB cells; format: functional, cell-based
Method in brief: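 KB cells were grown 48 h in folate-free RPMI with 10% FBS and plated at 10⁶ per flask. After 24 h they were exposed to inhibitor at different concentrations for 8 h, then 40 μM BCNU for 2 h. Medium with inhibitor but no BCNU was given for 16–18 h. Cells were replated at 250–1000 per flask for 8 days of colony formation. Colonies were stained with crystal violet and counted.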

[7] = tested on: T1, Methylated-DNA--protein-cysteine methyltransferase (Homo sapiens), P16455 [P140K]; test: Inactivation of human alkyltransferase P140K mutant
T1 sequence (whole entry): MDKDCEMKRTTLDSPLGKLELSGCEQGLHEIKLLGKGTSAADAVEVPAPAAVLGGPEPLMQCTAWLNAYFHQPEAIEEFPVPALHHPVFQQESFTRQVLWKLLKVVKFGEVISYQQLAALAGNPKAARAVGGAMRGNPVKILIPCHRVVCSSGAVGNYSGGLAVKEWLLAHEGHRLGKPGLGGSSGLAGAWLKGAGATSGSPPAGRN

Row | SMILES | ED50 [1] [nM] | ED50 [2] [nM] | Activity [3] | EC50 [4] [nM] | Activity [5] | Activity [6] | ED50 [7] [nM]
1 | Nc1nc(OCc2ccccc2)c2ncn([C@H]3C[C@H](O)[C@@H](CO)O3)c2n1 | 2000 | 40000 | – | – | – | – | –
2 | Nc1nc(OCc2ccccc2)c2nc[nH]c2n1 | 300 | 100 | – | – | – | – | –
3 | Nc1nc(OCc2ccc(CO)cc2)c2nc[nH]c2n1 | 400 | 100 | Active | – | – | – | –
4 | Nc1nc(OCc2ccc(COC(=O)CC[C@H](NC(=O)c3ccc(NCc4cnc5nc(N)[nH]c(=O)c5n4)cc3)C(=O)O)cc2)c2nc[nH]c2n1 | 700 | 240 | – | – | – | – | –
5 | Nc1nc(OCc2ccccc2)c2ncn([C@H]3C[C@H](O)[C@@H](COC(=O)CC[C@H](NC(=O)c4ccc(NCc5cnc6nc(N)[nH]c(=O)c6n5)cc4)C(=O)O)O3)c2n1 | 640 | – | Active | 3060 | Active | Active | –
6 | Nc1nc(OCc2ccccc2)c2ncn([C@H]3C[C@H](OC(=O)CC[C@H](NC(=O)c4ccc(NCc5cnc6nc(N)[nH]c(=O)c6n5)cc4)C(=O)O)[C@@H](CO)O3)c2n1 | 16 | 680 | Active | – | Active | Active | 100000
